pIC50: −log10 of the molar value.

The text below walks through data of ChEMBL document CHEMBL1944633, “A new generation of radiofluorinated pyrimidine-2,4,6-triones as MMP-targeted radiotracers for positron emission tomography” (J Med Chem, 2012).

Test system in the first series: not listed separately
In words: Drug uptake in BALB/c mouse urinary bladder at 5 to 8 MBq measured after 60 mins by CT scanning. It is filed as ADME, tissue-based. The note with it: in vivo, 1 h. In short, it runs like this: (§1)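 Balb/c mice (19–27 g) under isoflurane (1.5%/0.3 L/min) on a heating pad, tail-vein catheter. 5–8 MBq radiotracer in 100 μL with 150 μL saline flush, injected iv 30 s after scan start. Dynamic list-mode small-animal PET for 60 min, iterative resolution-recovery reconstruction. CT acquired afterwards (80 μm). CT-guided volumes of interest gave time–activity curves as %ID.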
For the molecule `O=C1NC(=O)C(c2ccc(Oc3ccccc3)cc2)(N2CCN(CCOCCOCCOCCOCc3cn(CC[18F])nn3)CC2)C(=O)N1`, the Drug uptake result is given as “Active”.

The next series has as its system Liver. Kind of series: Drug uptake in BALB/c mouse liver at 5 to 8 MBq measured after 60 mins by CT scanning. It is filed as ADME. The note with it: in vivo, 1 h. A digest of the protocol:
as §1
As to `O=C1NC(=O)C(c2ccc(Oc3ccccc3)cc2)(N2CCN(CCOCCOCCOCCOCc3cn(CC[18F])nn3)CC2)C(=O)N1`, the Drug uptake entry is recorded as “Active”.

For another series, the system named is Brain. In words: Drug uptake in BALB/c mouse brain at 5 to 8 MBq measured after 60 mins by CT scanning. The format is ADME, tissue-based. The note with it: in vivo, 1 h. A digest of the protocol:
as §1
For `O=C1NC(=O)C(c2ccc(Oc3ccccc3)cc2)(N2CCN(CCOCCOCCOCCOCc3cn(CC[18F])nn3)CC2)C(=O)N1`, the Drug uptake result is given as “Not Active”.

The test system of a further series is Kidney. In words: Drug uptake in BALB/c mouse kidney at 5 to 8 MBq measured after 60 mins by CT scanning. It is filed as ADME. Conditions: in vivo, 1 h. A digest of the protocol: as §1
In the case of `O=C1NC(=O)C(c2ccc(Oc3ccccc3)cc2)(N2CCN(CCOCCOCCOCCOCc3cn(CC[18F])nn3)CC2)C(=O)N1`, the Drug uptake result is on record as “Active”.

Test system in another series: not listed separately
Kind of series: Octanol-water partition coefficient, log D of the compound at pH 7.4 by gamma counter.
Conditions: not given; call rule not given here
It is filed as physicochemical. In short, it runs like this:
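About 20 kBq radioligand shaken 1 min at room temperature in equal volumes (0.5 mL) of PBS pH 7.4 and 1-octanol. Phases separated by centrifugation (3000 rpm, 2 min). Three 100 μL samples per layer gamma-counted. log D7.4 = log(cpm octanol/cpm PBS). Two independent experiments in triplicate, mean ± standard deviation.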
Take `O=C1NC(=O)C(c2ccc(Oc3ccccc3)cc2)(N2CCN(CC[18F])CC2)C(=O)N1`: the logD was determined as 2.15.

`O=C1NC(=O)C(c2ccc(Oc3ccccc3)cc2)(N2CCN(CCOCCOCCOCCOCc3cn(CC[18F])nn3)CC2)C(=O)N1` showed a logD of 0.78.

The molecule `O=C1NC(=O)C(c2ccc(-c3ccccc3)cc2)(N2CCN(c3ccc([N+](=O)[O-])cc3)CC2)C(=O)N1` returned a pH-dependent lipophilicity (logD) of 2.15.

The next series has as its system Lung. Kind of series: Drug uptake in BALB/c mouse lung at 5 to 8 MBq measured after 60 mins by CT scanning. The format is ADME. The note with it: in vivo, 1 h. A digest of the protocol: as §1
`O=C1NC(=O)C(c2ccc(Oc3ccccc3)cc2)(N2CCN(CCOCCOCCOCCOCc3cn(CC[18F])nn3)CC2)C(=O)N1`: the Drug uptake result was “Not Active”.

The target in another series is 72 kDa type IV collagenase (Homo sapiens, UniProt P08253). Kind of series: Inhibition of MMP2 using (7-methoxycoumarin-4-yl)acetyl-Pro-Leu-Gly-Leu-(3-(2,4-dinitrophenyl)-L-2,3-diaminopropionyl)Ala-Arg-NH2 as substrate preincubated for 30 mins measured after 10 mins by fluorescence analysis.
72 kDa type IV collagenase, sequence (P08253 whole entry): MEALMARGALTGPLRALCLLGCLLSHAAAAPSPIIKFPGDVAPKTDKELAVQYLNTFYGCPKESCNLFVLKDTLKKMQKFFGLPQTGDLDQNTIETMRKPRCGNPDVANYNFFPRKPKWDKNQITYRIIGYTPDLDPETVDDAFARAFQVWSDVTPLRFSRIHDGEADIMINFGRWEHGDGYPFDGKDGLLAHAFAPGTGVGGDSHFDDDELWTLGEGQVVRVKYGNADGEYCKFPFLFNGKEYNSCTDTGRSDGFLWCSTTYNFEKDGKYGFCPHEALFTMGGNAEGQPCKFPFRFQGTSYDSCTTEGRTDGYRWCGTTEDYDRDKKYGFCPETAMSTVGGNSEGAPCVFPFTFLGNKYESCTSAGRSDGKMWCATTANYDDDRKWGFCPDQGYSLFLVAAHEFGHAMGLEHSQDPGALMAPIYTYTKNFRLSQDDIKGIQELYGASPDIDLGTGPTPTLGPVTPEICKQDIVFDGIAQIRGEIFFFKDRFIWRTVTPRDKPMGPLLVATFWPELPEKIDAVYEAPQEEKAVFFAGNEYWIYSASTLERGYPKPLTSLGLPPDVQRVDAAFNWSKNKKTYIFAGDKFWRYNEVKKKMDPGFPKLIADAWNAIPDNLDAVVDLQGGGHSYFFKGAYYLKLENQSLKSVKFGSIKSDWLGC
Conditions: not given
A digest of the protocol: (§2)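 Activated enzyme at 2 nM preincubated with inhibitor (10 pM to 1 mM) for 30 min at 37 °C in 50 mM Tris-HCl pH 7.5, 0.2 M NaCl, 5 mM CaCl2, 20 μM ZnSO4, 0.05% Brij 35. Fluorogenic peptide substrate added (10 μL of 50 μM stock to 90 μL mix).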
In the case of `O=C1NC(=O)C(c2ccc(Oc3ccccc3)cc2)(N2CCN(c3cccc(F)n3)CC2)C(=O)N1`, the negative logarithm of the IC50 (pIC50) was 6.69.

As to `O=C1NC(=O)C(c2ccc(Oc3ccccc3)cc2)(N2CCN(CCOCCOCCOCCNC(=O)c3ccc(F)cc3)CC2)C(=O)N1`, the pIC50 is 8.30.

On to `O=C1NC(=O)C(NCc2cn(CCOCCOCCOCCF)nn2)(c2ccc(Oc3ccccc3)cc2)C(=O)N1`, for which the negative-log IC50 (pIC50) is 7.19.

Molecule `O=C1NC(=O)C(NCc2cn(CCOCCOCCOCCOc3cccnc3F)nn2)(c2ccc(Oc3ccccc3)cc2)C(=O)N1` gave a negative logarithm of the IC50 (pIC50) of 7.54.

As for `O=C1NC(=O)C(c2ccc(-c3ccccc3)cc2)(N2CCN(c3ccc([N+](=O)[O-])cc3)CC2)C(=O)N1`, the pIC50 is 7.64.

The target in another series is Neutrophil collagenase (Homo sapiens, UniProt P22894). In words: Inhibition of MMP8 using (7-methoxycoumarin-4-yl)acetyl-Pro-Leu-Gly-Leu-(3-(2,4-dinitrophenyl)-L-2,3-diaminopropionyl)Ala-Arg-NH2 as substrate preincubated for 30 mins measured after 10 mins by fluorescence analysis.
Neutrophil collagenase, sequence (P22894 whole entry): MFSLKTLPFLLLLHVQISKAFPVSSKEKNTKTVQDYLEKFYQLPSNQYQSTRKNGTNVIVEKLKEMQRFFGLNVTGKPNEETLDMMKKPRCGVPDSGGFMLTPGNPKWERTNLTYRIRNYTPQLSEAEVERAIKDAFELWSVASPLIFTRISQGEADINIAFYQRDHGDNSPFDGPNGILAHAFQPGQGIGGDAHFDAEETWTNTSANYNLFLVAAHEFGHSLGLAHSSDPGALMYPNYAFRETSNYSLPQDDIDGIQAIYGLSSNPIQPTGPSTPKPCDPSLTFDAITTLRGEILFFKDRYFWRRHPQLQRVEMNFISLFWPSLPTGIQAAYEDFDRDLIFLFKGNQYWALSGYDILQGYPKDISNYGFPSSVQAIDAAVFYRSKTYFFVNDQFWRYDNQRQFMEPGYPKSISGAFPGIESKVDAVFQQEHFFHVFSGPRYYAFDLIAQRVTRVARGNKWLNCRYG
Conditions: not given
A digest of the protocol: (§3)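 Activated enzyme at 2 nM preincubated with inhibitor (10 pM to 1 mM) for 30 min at 37 °C in 50 mM Tris-HCl pH 7.5, 0.2 M NaCl, 5 mM CaCl2, 20 μM ZnSO4, 0.05% Brij 35. Fluorogenic peptide substrate added (10 μL of 50 μM stock to 90 μL mix). Fluorescence read at ex 330/em 390 nm. Rates taken from initial 10 min; IC50 by nonlinear regression of rate versus concentration.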
As for `O=C1NC(=O)C(c2ccc(Oc3ccccc3)cc2)(N2CCN(CC[18F])CC2)C(=O)N1`, the pIC50 was 6.86.

On to `O=C1NC(=O)C(c2ccc(Oc3ccccc3)cc2)(N2CCN(c3cccc(F)n3)CC2)C(=O)N1`, for which the pIC50 is 6.89.

As to `O=C1NC(=O)C(c2ccc(Oc3ccccc3)cc2)(N2CCN(CCOCCOCCOCCNC(=O)c3ccc(F)cc3)CC2)C(=O)N1`, the pIC50 is 7.82.

Regarding `O=C1NC(=O)C(NCc2cn(CCOCCOCCOCCF)nn2)(c2ccc(Oc3ccccc3)cc2)C(=O)N1`, the pIC50 is 7.32.

`O=C1NC(=O)C(NCc2cn(CCOCCOCCOCCOc3cccnc3F)nn2)(c2ccc(Oc3ccccc3)cc2)C(=O)N1` gave a pIC50 of 7.31.

The subject of another series is Intestine. Kind of series: Drug uptake in BALB/c mouse intestine at 5 to 8 MBq measured after 60 mins by CT scanning. The note with it: in vivo, 1 h. It is filed as ADME, tissue-based. In short, it runs like this:
as §1
`O=C1NC(=O)C(c2ccc(Oc3ccccc3)cc2)(N2CCN(CCOCCOCCOCCOCc3cn(CC[18F])nn3)CC2)C(=O)N1`: the Drug uptake entry was “Active”.

The target in a further series is Collagenase 3 (Homo sapiens, UniProt P45452). Kind of series: Inhibition of MMP13 using (7-methoxycoumarin-4-yl)acetyl-Pro-Leu-Gly-Leu-(3-(2,4-dinitrophenyl)-L-2,3-diaminopropionyl)Ala-Arg-NH2 as substrate preincubated for 30 mins measured after 10 mins by fluorescence analysis.
Conditions: not given
A digest of the protocol:
as §3
Regarding `O=C1NC(=O)C(c2ccc(Oc3ccccc3)cc2)(N2CCN(CC[18F])CC2)C(=O)N1`, the pIC50 was 6.19.

Consider `O=C1NC(=O)C(c2ccc(Oc3ccccc3)cc2)(N2CCN(c3cccc(F)n3)CC2)C(=O)N1`, for which the negative logarithm of the IC50 (pIC50) was 7.32.

As to `O=C1NC(=O)C(c2ccc(Oc3ccccc3)cc2)(N2CCN(CCOCCOCCOCCNC(=O)c3ccc(F)cc3)CC2)C(=O)N1`, the negative logarithm of the IC50 (pIC50) was 7.80.

`O=C1NC(=O)C(NCc2cn(CCOCCOCCOCCF)nn2)(c2ccc(Oc3ccccc3)cc2)C(=O)N1`: the negative-log IC50 (pIC50) was 7.06.

With `O=C1NC(=O)C(NCc2cn(CCOCCOCCOCCOc3cccnc3F)nn2)(c2ccc(Oc3ccccc3)cc2)C(=O)N1`, the negative logarithm of the IC50 (pIC50) was 8.05.

The test system of the next series is Liver. Kind of series: Drug uptake in BALB/c mouse liver at 5 to 8 MBq measured after 90 to 120 mins post injection by CT scanning. The note with it: in vivo. It is filed as ADME.
As for `O=C1NC(=O)C(c2ccc(Oc3ccccc3)cc2)(N2CCN(CCOCCOCCOCCOCc3cn(CC[18F])nn3)CC2)C(=O)N1`, the Drug uptake entry was “Active”.

Test system in a further series: not listed separately
Kind of series: Drug uptake in BALB/c mouse gallbladder at 5 to 8 MBq measured after 60 mins by CT scanning. The format is ADME, Gall bladder. Conditions: in vivo, 1 h. In short, it runs like this:
as §1
As to `O=C1NC(=O)C(c2ccc(Oc3ccccc3)cc2)(N2CCN(CCOCCOCCOCCOCc3cn(CC[18F])nn3)CC2)C(=O)N1`, the Drug uptake result is reported as “Active”.

The target in a further series is Matrix metalloproteinase-9 (Homo sapiens, UniProt P14780). Kind of series: Inhibition of MMP9 using (7-methoxycoumarin-4-yl)acetyl-Pro-Leu-Gly-Leu-(3-(2,4-dinitrophenyl)-L-2,3-diaminopropionyl)Ala-Arg-NH2 as substrate preincubated for 30 mins measured after 10 mins by fluorescence analysis.
Matrix metalloproteinase-9, sequence (P14780 whole entry): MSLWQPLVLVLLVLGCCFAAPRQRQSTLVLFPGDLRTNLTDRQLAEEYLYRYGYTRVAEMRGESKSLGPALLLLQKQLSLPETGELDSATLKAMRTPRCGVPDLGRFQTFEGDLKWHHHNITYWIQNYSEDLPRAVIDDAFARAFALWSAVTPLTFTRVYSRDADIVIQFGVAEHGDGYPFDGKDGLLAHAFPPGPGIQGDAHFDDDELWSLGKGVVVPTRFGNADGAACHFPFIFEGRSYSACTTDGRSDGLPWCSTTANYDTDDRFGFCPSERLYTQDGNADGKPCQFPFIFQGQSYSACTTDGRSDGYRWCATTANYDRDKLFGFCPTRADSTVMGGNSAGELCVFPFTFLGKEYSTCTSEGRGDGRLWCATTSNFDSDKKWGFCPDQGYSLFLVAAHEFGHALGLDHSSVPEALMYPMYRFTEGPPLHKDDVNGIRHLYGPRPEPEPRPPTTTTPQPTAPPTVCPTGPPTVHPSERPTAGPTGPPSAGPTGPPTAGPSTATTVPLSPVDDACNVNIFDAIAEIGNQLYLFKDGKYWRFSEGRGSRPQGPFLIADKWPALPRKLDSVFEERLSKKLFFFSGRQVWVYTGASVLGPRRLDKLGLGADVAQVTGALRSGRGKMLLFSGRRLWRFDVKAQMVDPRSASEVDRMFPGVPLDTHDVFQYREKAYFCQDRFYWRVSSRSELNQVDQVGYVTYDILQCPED
Conditions: not given
In short, it runs like this:
as §2
Molecule `O=C1NC(=O)C(c2ccc(Oc3ccccc3)cc2)(N2CCN(c3cccc(F)n3)CC2)C(=O)N1` showed a pIC50 of 8.05.

With `O=C1NC(=O)C(c2ccc(Oc3ccccc3)cc2)(N2CCN(CCOCCOCCOCCNC(=O)c3ccc(F)cc3)CC2)C(=O)N1`, the pIC50 is 8.40.

Molecule `O=C1NC(=O)C(NCc2cn(CCOCCOCCOCCF)nn2)(c2ccc(Oc3ccccc3)cc2)C(=O)N1` had a pIC50 of 7.39.

On to `O=C1NC(=O)C(NCc2cn(CCOCCOCCOCCOc3cccnc3F)nn2)(c2ccc(Oc3ccccc3)cc2)C(=O)N1`, for which the pIC50 is 8.00.

In the case of `O=C1NC(=O)C(c2ccc(-c3ccccc3)cc2)(N2CCN(c3ccc([N+](=O)[O-])cc3)CC2)C(=O)N1`, the pIC50 is 8.15.

Test system in a further series: not listed separately
Kind of series: Drug uptake in BALB/c mouse skeleton at 5 to 8 MBq measured after 60 mins by CT scanning. The format is ADME. The note with it: in vivo, 1 h. A digest of the protocol:
as §1
In the case of `O=C1NC(=O)C(c2ccc(Oc3ccccc3)cc2)(N2CCN(CCOCCOCCOCCOCc3cn(CC[18F])nn3)CC2)C(=O)N1`, the Drug uptake entry is listed as “Active”.

The next series has as its system Serum. In words: Stability of the compound in human serum at 5MBq measured up to 120 mins by HPLC analysis. Conditions: 2 h. It is filed as ADME, cell-free. In short, it runs like this: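 PBS-formulated radioligand (20 μL, 5 MBq) added to 200 μL human serum at 37 °C. 20 μL aliquots taken at 10, 20, 30, 60, 90 and 120 min and quenched in methanol/CH2Cl2 (1:1, 100 μL). Samples centrifuged 2 min; organic layer analysed by radio-HPLC (10–90% CH3CN/water, 0.1% TFA gradient).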
For the molecule `O=C1NC(=O)C(c2ccc(Oc3ccccc3)cc2)(N2CCN(CCOCCOCCOCCOCc3cn(CC[18F])nn3)CC2)C(=O)N1`, the Stability result was “Stable”.

Another series concerns Heart. Kind of series: Drug uptake in BALB/c mouse heart at 5 to 8 MBq measured after 60 mins by CT scanning. Conditions: in vivo, 1 h. The format is ADME, tissue-based. In short, it runs like this:
as §1
On to `O=C1NC(=O)C(c2ccc(Oc3ccccc3)cc2)(N2CCN(CCOCCOCCOCCOCc3cn(CC[18F])nn3)CC2)C(=O)N1`, for which the Drug uptake entry was “Not Active”.

Another series has as its system Liver. Kind of series: Drug uptake in BALB/c mouse liver at 5 to 8 MBq measured after 10 to 15 mins post injection by CT scanning. The format is ADME. The note with it: in vivo.
Regarding `O=C1NC(=O)C(c2ccc(Oc3ccccc3)cc2)(N2CCN(CCOCCOCCOCCOCc3cn(CC[18F])nn3)CC2)C(=O)N1`, the Drug uptake entry was “Active”.

In general, logD refers to lipophilicity at a set pH, counting ionised and neutral species. High values mean a more lipophilic compound, low ones a more hydrophilic compound. Usually pIC50 stands for −log10 of the IC50, conventionally taken in molar units.
